Data on 8 compounds can be found in article PMC6843711 (ACS Omega, 2019).

The nature of series [1]: DPPH free radical scavenging assay. In outline: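 Methanolic test compound at 0.2–1.0 μg/mL was mixed with 0.004% methanolic DPPH and kept in the dark for 30 min. Absorbance was read at 517 nm. Compound solution without DPPH served as blank and DPPH alone as control. Percent inhibition was derived from absorbance with and without antioxidant. Each measurement was repeated three times.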

The subject of series [2] is diabetic mice. Briefly: Hematological study in vivo. The following applies: ip; for Alb / Chlst / Cr / TG / UA: serum. In outline:
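Alloxan-diabetic male mice (single 50 mg/kg ip after 18 h fast; n = 5 per group) received test compound ip for 1 week, with a saline group as control. Cardiac blood was drawn under diethyl ether into 10% EDTA for automated haematology (RBC, WBC, Hb, MCV, MCH, MCHC, PLT, RDW, HCT) and into plain tubes. Serum (600g, 15 min) was assayed for albumin, uric acid, glucose, triglyceride and cholesterol. Triplicate; mean ± SD; Kruskal–Wallis.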

In series [3] the test system is diabetic mice. Briefly: Blood glucose levels in diabetic mice. The class given is in vivo. The following applies: LOQ = 20 mM. In outline:
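Male mice (about 20 ± 2 g) were randomised into eight groups (n = 5). After an 18 h fast, diabetes was induced with a single ip alloxan dose of 50 mg/kg in 0.5 mL, and diabetic animals served as positive control. Test compound was given ip in 0.5 mL for 1 week, with saline as negative control. Cardiac blood was drawn under diethyl ether, and serum (600g, 15 min) was assayed for glucose. Triplicate; mean ± SD; Kruskal–Wallis, p < 0.05.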

For series [4] the following is noted: read-out: IC50, inhibition of CuSO4-induced oxidation of human LDL; cited from earlier work.

Consider `Cc1ccc(N2C(=O)c3ccccc3NC2c2c(C)nn(-c3ccccc3)c2Cl)c(C)c1` (stereo not drawn) [Compound 4k, 2-(5-Chloro-3-methyl-1-phenyl-1H-pyrazol-4-yl)-3-(2,4-dimethylphenyl)-2,3-dihydroquinazolin-4(1H)-one], for which the “Inhibition percent (%), DPPH scavenging” value in series [1] (conc. 0.2 μg mL^–1) came out at 67.72 ± 0.2%. The “Inhibition percent (%), DPPH scavenging” value in series [1] (conc. 0.4 μg mL^–1) was found to be 67.80 ± 0.3%. Also, the “Inhibition percent (%), DPPH scavenging” value in series [1] (conc. 0.6 μg mL^–1) stood at 67.87 ± 0.1%. In series [1] (conc. 0.8 μg mL^–1), the “Inhibition percent (%), DPPH scavenging” value came out at 67.95 ± 0.2%. In addition, the “Inhibition percent (%), DPPH scavenging” value in series [1] (conc. 1.0 μg mL^–1) turned out to be 68.03 ± 0.1%. In the series on diabetic mice [2] (dose 0.3 mM), the HB was 8.0 ± 0.2 g/dL, the HCT came out at 18.1 ± 0.1%, the MCH is given as 15.8 ± 0.1 ρg and the MCHC came to 44.0 ± 0.2 g/dL. In addition, in the series with diabetic mice [2] (dose 0.3 mM), the MCV was determined as 44.9 μm^3, the RBC is 8.05 10^6/mm^3, the RDW was 12.2 ± 0.01% and the WBC is 3.15 10^3/mm^3. In the series on diabetic mice [2] (dose 0.3 mM), the Alb is on record as 2.8 ± 0.07 g/dL, the Chlst is given as 64 ± 3.2 mg/dL, the Cr was determined as 0.45 ± 0.05 mg/dL and the TG worked out at 127 ± 2.5 mg/dL. Besides, in the series on diabetic mice [2] (dose 0.3 mM), the UA came out at 66 ± 2.7 µM. Further, in the series with diabetic mice [2] (dose 0.5 mM), the HB was 10.9 ± 0.1 g/dL, the HCT is 34.9 ± 0.2%, the MCH was 15.8 ± 0.1 ρg and the MCHC is recorded as 41.2 ± 0.2 g/dL. Moreover, in the series on diabetic mice [2] (dose 0.5 mM), the MCV worked out at 44.1 μm^3, the RBC is reported as 7.92 10^6/mm^3, the RDW came to 24.8 ± 0.01% and the WBC is 2.8 10^3/mm^3. In the series with diabetic mice [2] (dose 0.5 mM), the Alb stood at 2.8 ± 0.03 g/dL, the Chlst is given as 60 ± 6 mg/dL, the Cr came out at 0.42 ± 0.05 mg/dL and the TG is 121 ± 4 mg/dL. In the series on diabetic mice [2] (dose 0.5 mM), the UA came to 67 ± 3.3 µM. The “Mean blood glucose level” value with diabetic mice [3] (conc. 0.3 mM) is reported as 29 ± 1 mM.
As for `Cc1ccc(N2C(=O)c3ccccc3NC2c2c(C)nn(-c3ccccc3)c2Cl)cc1` (stereo not drawn) [Compound 4h, 2-(5-Chloro-3-methyl-1-phenyl-1H-pyrazol-4-yl)-3-(p-tolyl)-2,3-dihydroquinazolin-4(1H)-one], in series [1] (conc. 0.2 μg mL^–1), the “Inhibition percent (%), DPPH scavenging” value was found to be 11.42 ± 0.03%. In addition, the “Inhibition percent (%), DPPH scavenging” value in series [1] (conc. 0.4 μg mL^–1) came to 11.44 ± 0.02%. In addition, the “Inhibition percent (%), DPPH scavenging” value in series [1] (conc. 0.6 μg mL^–1) is given as 11.46 ± 0.02%. In series [1] (conc. 0.8 μg mL^–1), the “Inhibition percent (%), DPPH scavenging” value amounted to 11.48 ± 0.04%. Further, in series [1] (conc. 1.0 μg mL^–1), the “Inhibition percent (%), DPPH scavenging” value is 11.50 ± 0.07%. For the same compound, in the series with diabetic mice [2] (dose 0.3 mM), the HB was 14.5 ± 0.1 g/dL, the HCT is 37.1 ± 0.1%, the MCH was 15.8 ± 0.1 ρg and the MCHC worked out at 44.0 ± 0.2 g/dL. In addition, in the series with diabetic mice [2] (dose 0.3 mM), the MCV turned out to be 40.9 μm^3, the RBC is listed as 9.05 10^6/mm^3, the RDW is 21.8 ± 0.03% and the WBC is 5.3 10^3/mm^3. In addition, in the series with diabetic mice [2] (dose 0.3 mM), the Alb is 2.7 ± 0.04 g/dL, the Chlst is listed as 64 ± 3.2 mg/dL, the Cr turned out to be 0.41 ± 0.05 mg/dL and the TG was determined as 127 ± 1.5 mg/dL. Also, the UA with diabetic mice [2] (dose 0.3 mM) turned out to be 61 ± 3 µM. In the series on diabetic mice [2] (dose 0.5 mM), the HB was 14.2 ± 0.25 g/dL, the HCT came out at 37.9 ± 0.1%, the MCH is given as 15.5 ± 0.23 ρg and the MCHC was 41.2 ± 0.1 g/dL. In the series on diabetic mice [2] (dose 0.5 mM), the MCV was determined as 40.1 μm^3, the RBC was 9.92 10^6/mm^3, the RDW is reported as 23.6 ± 0.02% and the WBC is recorded as 5.6 10^3/mm^3. Moreover, in the series with diabetic mice [2] (dose 0.5 mM), the Alb came to 2.7 ± 0.02 g/dL, the Chlst is reported as 58 ± 6 mg/dL, the Cr turned out to be 0.4 ± 0.05 mg/dL and the TG worked out at 109 ± 0.7 mg/dL. The same compound gave a UA in the series with diabetic mice [2] (dose 0.5 mM) of 62 ± 1.5 µM. Further, the “Mean blood glucose level” value with diabetic mice [3] (conc. 0.3 mM) amounted to 44 ± 1 mM. In addition, in the series on diabetic mice [3] (conc. 0.5 mM), the “Mean blood glucose level” value came out at 22 ± 1 mM.
`Cc1nn(-c2ccccc2)c(Cl)c1C1Nc2ccccc2C(=O)N1c1ccc(O)cc1` (stereo not drawn) [Compound 4i, 2-(5-Chloro-3-methyl-1-phenyl-1H-pyrazol-4-yl)-3-(4-hydroxyphenyl)-2,3-dihydroquinazolin-4(1H)-one]: the “Inhibition percent (%), DPPH scavenging” value in series [1] (conc. 0.2 μg mL^–1) is 80.07 ± 0.77%; in series [1] (conc. 0.4 μg mL^–1), 81.18 ± 0.5%; in series [1] (conc. 0.6 μg mL^–1) it was 83.9 ± 0.1%; in series [1] (conc. 0.8 μg mL^–1), 85.62 ± 0.3%; in series [1] (conc. 1.0 μg mL^–1) it was 86.47 ± 0.27%. In addition, the “Mean blood glucose level” value is recorded as 44 ± 1 mM with diabetic mice [3] (conc. 0.3 mM) and “<LOQ” in the series on diabetic mice [3] (conc. 0.5 mM).
Take `O=C1O[C@H]([C@@H](O)CO)C(O)=C1O` [AA, Ascorbic Acid, reference compound]: the “Inhibition percent (%), DPPH scavenging” value in series [1] (conc. 0.2 μg mL^–1) worked out at 53.13 ± 0.7%; in series [1] (conc. 0.4 μg mL^–1), 61.22 ± 0.7%; in series [1] (conc. 0.6 μg mL^–1), 69.18 ± 1%; in series [1] (conc. 0.8 μg mL^–1), 88.47 ± 0.9%; in series [1] (conc. 1.0 μg mL^–1), 98.03 ± 2%.
Turning to `Cc1nn(-c2ccccc2)c(Cl)c1C1Nc2ccccc2C(=O)N1c1ccc(Cl)cc1` (stereo not drawn) [Compound 4j, 2-(5-Chloro-3-methyl-1-phenyl-1H-pyrazol-4-yl)-3-(4-chlorophenyl)-2,3-dihydroquinazolin-4(1H)-one], the “Inhibition percent (%), DPPH scavenging” value in series [1] (conc. 0.2 μg mL^–1) is reported as 79.9 ± 0.9%. The “Inhibition percent (%), DPPH scavenging” value in series [1] (conc. 0.4 μg mL^–1) was 87.68 ± 0.7%. Moreover, the “Inhibition percent (%), DPPH scavenging” value in series [1] (conc. 0.6 μg mL^–1) is reported as 93.58 ± 1%. Moreover, the “Inhibition percent (%), DPPH scavenging” value in series [1] (conc. 0.8 μg mL^–1) was determined as 99.37 ± 0.7%. Moreover, the “Inhibition percent (%), DPPH scavenging” value in series [1] (conc. 1.0 μg mL^–1) amounted to 102 ± 2%. In addition, in the series on diabetic mice [2] (dose 0.3 mM), the HB came to 14.8 ± 0.34 g/dL, the HCT is on record as 38.6 ± 0.1%, the MCH was 15.7 ± 0.2 ρg and the MCHC stood at 38.6 ± 0.2 g/dL. Further, in the series on diabetic mice [2] (dose 0.3 mM), the MCV came out at 40.2 μm^3, the PLT is given as 1350 10^3/mm^3, the RBC is recorded as 9.34 10^6/mm^3 and the RDW was determined as 22.5 ± 0.01%. In the series with diabetic mice [2] (dose 0.3 mM), the WBC was 7.6 10^3/mm^3, the Alb is reported as 2.9 ± 0.02 g/dL, the Chlst is given as 66 ± 1.4 mg/dL and the Cr is given as 0.41 ± 0.07 mg/dL. Further, in the series with diabetic mice [2] (dose 0.3 mM), the TG turned out to be 123 ± 3 mg/dL and the UA was determined as 65 ± 2 µM. In addition, in the series on diabetic mice [2] (dose 0.5 mM), the HB was determined as 14.8 ± 0.3 g/dL, the HCT is given as 39.6 ± 0.08%, the MCH was 15.5 ± 0.03 ρg and the MCHC is recorded as 38.2 ± 0.1 g/dL. Besides, in the series on diabetic mice [2] (dose 0.5 mM), the MCV was 39.9 μm^3, the PLT is 1326 10^3/mm^3, the RBC is reported as 9.17 10^6/mm^3 and the RDW came to 22.2 ± 0.02%. Also, in the series on diabetic mice [2] (dose 0.5 mM), the WBC is listed as 8 10^3/mm^3, the Alb stood at 2.8 ± 0.01 g/dL, the Chlst was found to be 62 ± 2.8 mg/dL and the Cr is given as 0.41 ± 0.09 mg/dL. Moreover, in the series with diabetic mice [2] (dose 0.5 mM), the TG was determined as 116 ± 3 mg/dL and the UA was determined as 65 ± 2 µM.
Regarding `Cc1ccc(N2C(=O)c3ccccc3NC2c2c(C)nn(-c3ccccc3)c2Cl)cc1C` (stereo not drawn) [Compound 4l, 2-(5-Chloro-3-methyl-1-phenyl-1H-pyrazol-4-yl)-3-(3,4-dimethylphenyl)-2,3-dihydroquinazolin-4(1H)-one], the “Inhibition percent (%), DPPH scavenging” value in series [1] (conc. 0.2 μg mL^–1) is 60.14 ± 0.1%; in series [1] (conc. 0.4 μg mL^–1), 60.19 ± 0.2%; in series [1] (conc. 0.6 μg mL^–1), 60.25 ± 0.2%; in series [1] (conc. 0.8 μg mL^–1), 60.30 ± 0.1%; in series [1] (conc. 1.0 μg mL^–1), 60.35 ± 0.2%.
For the compound magnolamide, the 50% inhibitory concentration (IC50) in series [4] was 9.7 µM.
Consider `Cc1nn(-c2ccccc2)c(Cl)c1C1Nc2ccccc2C(=O)N1c1ccccc1` (stereo not drawn) [Compound 4g, 2-(5-Chloro-3-methyl-1-phenyl-1H-pyrazol-4-yl)-3-phenyl-2,3-dihydroquinazolin-4(1H)-one], for which the “Inhibition percent (%), DPPH scavenging” value is given as 20.71 ± 0.2% in series [1] (conc. 0.2 μg mL^–1); 20.32 ± 0.2% in series [1] (conc. 0.4 μg mL^–1); 20.51 ± 0.1% in series [1] (conc. 0.6 μg mL^–1); 21.16 ± 0.1% in series [1] (conc. 0.8 μg mL^–1); 20.62 ± 0.5% in series [1] (conc. 1.0 μg mL^–1). Moreover, the “Mean blood glucose level” value came out at 65 ± 2 mM in the series with diabetic mice [3] (conc. 0.3 mM) and 27 ± 1 mM in the series on diabetic mice [3] (conc. 0.5 mM).
